Laboratory results published in ChEMBL document CHEMBL1137922, “Synthesis and activity of novel analogs of hemiasterlin as inhibitors of tubulin polymerization: modification of the A segment” (Bioorg Med Chem Lett, 2004).
Activity calls are given as the source filed them. The calls are words filed in the database; no cut-off is given here.

How the values were obtained:
Bos taurus [1] = species: Bos taurus; assay: Percent inhibition of bovine microtubule-assisted protein (MAP) rich tubulin polymerisation at concentration of 0.3 uM; (result for 2); type: functional
In short: (§1)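 Bovine MAP-rich tubulin (final 1.5 mg/mL) was prepared in cold PEM buffer (80 mM NaPIPES pH 6.9, 1 mM MgCl2, 1 mM EGTA) with 1 mM GTP and spun at 12,000g for 10 min at 4 C. It was added to duplicate compound wells (final 0.3 µM); controls held 0.3% DMSO. A340 was read every minute for 60 min at 24 C.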

KB85 (Homo sapiens) = assay: Concentration required to kill human epidermoid KB85 cell lines containing moderate levels of P-glycoprotein after 3 days of continuous exposure; settings: KB85, 72 h
Bos taurus [2] = species: Bos taurus; assay: Percent inhibition of bovine microtubule-assisted protein (MAP) rich tubulin polymerisation at concentration of 0.3 uM; type: functional; in short: as §1
KB [3] = assay: Concentration required to kill human epidermoid KBV1 cell lines containing very high levels of P-glycoprotein after 3 days of continuous exposure; type: functional, cell-based; settings: 72 h
In short: (§2)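 KB-3-1, KB85 and KBV1 cells were plated at densities set to reach 60–90% confluence at analysis. Compounds were serially diluted in medium as 2× stocks and added in duplicate. After 3 days of incubation, cell survival was read by SRB assay and reported as IC50.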

KB 3-1 = assay: Concentration required to kill human epidermoid KB-3-1 cell lines containing very low levels of P-glycoprotein after 3 days of continuous exposure; type: functional, cell-based; settings: KB 3-1, 72 h; in short: as §2
Mus musculus [4] = assay: Minimum tolerated dose against Lox melanoma human xenograft models in athymic mice; type: functional
Mus musculus [5] = assay: Minimum effective dose against Lox melanoma human xenograft models in athymic mice; type: functional
In short: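 Lox melanoma cells (1.5–7 × 10^6) were injected sc into athymic mice. At 80–100 mg tumour mass, animals were randomised into groups of 5 or 10 and dosed iv in saline. Tumour length and width were measured weekly, with mass = (L·W²)/2. Relative tumour growth and %T/C were calculated.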

Bos taurus [6] = species: Bos taurus; assay: Percent inhibition of bovine microtubule-assisted protein (MAP) rich tubulin polymerisation at concentration of 0.3 uM; Not applicable; type: functional; in short: as §1
Mus musculus [7] = species: Mus musculus; assay: Effect at 3 mpk against MX1W cell line expressing P-glycoprotein transporter in athymic mice; Active; type: functional, organism-based
Mus musculus [8] = species: Mus musculus; assay: Effect at 3 mpk against HCT-15 cell line expressing P-glycoprotein transporter in athymic mice; inactive; type: functional, organism-based
Mus musculus [9] = species: Mus musculus; assay: Effect at 4 mpk against DLD1 cell line expressing P-glycoprotein transporter in athymic mice; Active; type: functional, organism-based; settings: DLD-1
Mus musculus [10] = species: Mus musculus; assay: Effect at 1.6 mpk against HCT-15 cell line expressing P-glycoprotein transporter in athymic mice; Active; type: functional, organism-based
Mus musculus [11] = species: Mus musculus; assay: Effect at 1.6 mpk against MX1W cell line expressing P-glycoprotein transporter in athymic mice; Active; type: functional, organism-based
Mus musculus [12] = species: Mus musculus; assay: Effect at 1.6 mpk against DLD1 cell line expressing P-glycoprotein transporter in athymic mice; Active; type: functional, organism-based; settings: DLD-1
KB [13] = assay: Concentration required to kill 50% of human epidermoid KBV1 cell lines containing very high levels of P-glycoprotein after 3 days of continuous exposure; type: functional, cell-based; settings: 72 h; in short: as §2
Mus musculus [14] = species: Mus musculus; assay: Effect at 1.5 mpk against MX1W cell line expressing P-glycoprotein transporter in athymic mice; Active; type: functional, organism-based
Mus musculus [15] = species: Mus musculus; assay: Effect at 1.5 mpk against DLD1 cell line expressing P-glycoprotein transporter in athymic mice; Active; type: functional, organism-based; settings: DLD-1
Mus musculus [16] = species: Mus musculus; assay: Effect at 1.5 mpk against HCT-15 cell line expressing P-glycoprotein transporter in athymic mice; Active; type: functional, organism-based
Mus musculus [17] = species: Mus musculus; assay: Effect at 2 mpk against MX1W cell line expressing P-glycoprotein transporter in athymic mice; Active; type: functional, organism-based
Mus musculus [18] = species: Mus musculus; assay: Effect at 2 mpk against HCT-15 cell line expressing P-glycoprotein transporter in athymic mice; Active; type: functional, organism-based
Mus musculus [19] = species: Mus musculus; assay: Effect at 2 mpk against DLD1 cell line expressing P-glycoprotein transporter in athymic mice; Active; type: functional, organism-based; settings: DLD-1

| SMILES | Inhibition (Bos taurus [1]) | IC50 (KB85 (Homo sapiens)) | Inhibition (Bos taurus [2]) | IC50 (KB [3]) | IC50 (KB 3-1) | also measured |
| --- | --- | --- | --- | --- | --- | --- |
| CN[C@H](C(=O)N[C@H](C(=O)N(C)[C@H](/C=C(\C)C(=O)O)C(C)C)C(C)(C)C)C(C)(C)c1ccsc1 | 96% | 6.6 nM | 88% | 724 nM | 2.1 nM |  |
| CN[C@H](C(=O)N[C@H](C(=O)N(C)[C@H](/C=C(\C)C(=O)O)C(C)C)C(C)(C)C)C(C)(C)c1cccs1 | 88% | 3.9 nM | 92% | 162 nM | 2 nM | MTD (Mus musculus [4]): >5 mpk; MED (Mus musculus [5]): 1 mpk |
| CN[C@H](C(=O)N[C@H](C(=O)N(C)[C@H](/C=C(\C)C(=O)O)C(C)C)C(C)(C)C)C(C)(C)c1cn(C)c2ccccc12 [HEMIASTERLIN] |  | 1 nM |  | 76 nM | 0.3 nM | inhibition (Bos taurus [6]): inactive |
| C=Cc1cccc(C(C)(C)[C@H](NC)C(=O)N[C@H](C(=O)N(C)[C@H](/C=C(\C)C(=O)O)C(C)C)C(C)(C)C)c1 | 90% | 2 nM | 88% | 130 nM | 0.86 nM |  |
| CN[C@H](C(=O)N[C@H](C(=O)N(C)[C@H](/C=C(\C)C(=O)O)C(C)C)C(C)(C)C)C(C)(C)c1cccc(Cl)c1 | 88% | 3.2 nM | 91% | 91 nM | 1.14 nM | MTD (Mus musculus [4]): 3 mpk; Effect (Mus musculus [7]): Active; MED (Mus musculus [5]): 0.3 mpk; Effect (Mus musculus [8]): inactive |
| CN[C@H](C(=O)N[C@H](C(=O)N(C)[C@H](/C=C(\C)C(=O)O)C(C)C)C(C)(C)C)C(C)(C)c1cccc(Br)c1 | 84% | 4.1 nM | 90% | 148 nM | 1.8 nM | MTD (Mus musculus [4]): 4 mpk; Effect (Mus musculus [9]): Active; MED (Mus musculus [5]): 1 mpk |
| CN[C@H](C(=O)N[C@H](C(=O)N(C)[C@H](/C=C(\C)C(=O)O)C(C)C)C(C)(C)C)C(C)(C)c1ccc(C)cc1 | 94% | 2.6 nM | 95% | 55 nM | 1.5 nM |  |
| CN[C@H](C(=O)N[C@H](C(=O)N(C)[C@H](/C=C(\C)C(=O)O)C(C)C)C(C)(C)C)C(C)(C)c1ccccc1 [TALTOBULIN] |  | 2.4 nM | 91% | 81 nM | 1 nM | Effect (Mus musculus [10]): Active; Effect (Mus musculus [11]): Active; Effect (Mus musculus [12]): Active |
| CCc1cccc(C(C)(C)[C@H](NC)C(=O)N[C@H](C(=O)N(C)[C@H](/C=C(\C)C(=O)O)C(C)C)C(C)(C)C)c1 | 90% | 1.8 nM | 88% | 62 nM | 0.79 nM |  |
| CN[C@H](C(=O)N[C@H](C(=O)N(C)[C@H](/C=C(\C)C(=O)O)C(C)C)C(C)(C)C)C(C)(C)c1ccc(C)c(C)c1 | 88% | 1.13 nM | 88% |  | 0.4 nM | MTD (Mus musculus [4]): >1 mpk; MED (Mus musculus [5]): 0.2 mpk; IC50 (KB [13]): 39 nM |
| CN[C@@H](C(=O)N[C@H](C(=O)N(C)[C@H](/C=C(\C)C(=O)O)C(C)C)C(C)(C)C)C(C)(C)c1ccc(C)cc1 | 94% | 27.5 nM | 95% | 1070 nM | 17 nM |  |
| CN[C@H](C(=O)N[C@H](C(=O)N(C)[C@H](/C=C(\C)C(=O)O)C(C)C)C(C)(C)C)C(C)(C)c1cccc(C(F)(F)F)c1 | 96% | 1.7 nM | 98% | 42.7 nM | 0.65 nM | MTD (Mus musculus [4]): >5 mpk; MED (Mus musculus [5]): 1 mpk |
| CN[C@H](C(=O)N[C@H](C(=O)N(C)[C@H](/C=C(\C)C(=O)O)C(C)C)C(C)(C)C)C(C)(C)c1cccc(C)c1 | 89% | 0.65 nM | 90% | 19 nM | 0.23 nM | Effect (Mus musculus [14]): Active; Effect (Mus musculus [15]): Active; MTD (Mus musculus [4]): 1.5 mpk; MED (Mus musculus [5]): <0.1 mpk; Effect (Mus musculus [16]): Active |
| CN[C@@H](C(=O)N[C@H](C(=O)N(C)[C@H](/C=C(\C)C(=O)O)C(C)C)C(C)(C)C)C(C)(C)c1cccc(C)c1 | 89% | 19.9 nM | 88% | 446 nM | 7.9 nM |  |
| CN[C@H](C(=O)N[C@H](C(=O)N(C)[C@H](/C=C(\C)C(=O)O)C(C)C)C(C)(C)C)C(C)(C)c1cc(C)cc(C)c1 | 88% | 1.23 nM | 85% | 44 nM | 0.55 nM |  |
| CN[C@H](C(=O)N[C@H](C(=O)N(C)[C@H](/C=C(\C)C(=O)O)C(C)C)C(C)(C)C)C(C)(C)c1cc(F)cc(F)c1 | 84% | 16.2 nM | 90% | 457 nM | 6.2 nM |  |
| CN[C@H](C(=O)N[C@H](C(=O)N(C)[C@H](/C=C(\C)C(=O)O)C(C)C)C(C)(C)C)C(C)(C)c1cccc(F)c1 | 93% | 1.8 nM | 103% | 77 nM | 1 nM |  |
| CN[C@H](C(=O)N[C@H](C(=O)N(C)[C@H](/C=C(\C)C(=O)O)C(C)C)C(C)(C)C)C(C)(C)c1cccc(C(C)=O)c1 | 87% | 5.8 nM | 93% | 370 nM | 1.9 nM |  |
| CN[C@H](C(=O)N[C@H](C(=O)N(C)[C@H](/C=C(\C)C(=O)O)C(C)C)C(C)(C)C)C(C)(C)c1cccc(-c2ccccc2)c1 | 84% | 5.4 nM | 86% | 149 nM | 1.9 nM |  |
| CCOC(=O)/C(C)=C/[C@H](C(C)C)N(C)C(=O)[C@@H](NC(=O)[C@@H](NC)C(C)(C)c1ccc(C)c(C)c1)C(C)(C)C | 92% | 24 nM | 49% | 191 nM | 9.1 nM | Effect (Mus musculus [17]): Active; MTD (Mus musculus [4]): >2 mpk; Effect (Mus musculus [18]): Active; MED (Mus musculus [5]): 0.5 mpk; Effect (Mus musculus [19]): Active |
| CN[C@H](C(=O)N[C@H](C(=O)N(C)[C@H](/C=C(\C)C(=O)O)C(C)C)C(C)(C)C)C(C)(C)c1ccc(Cl)cc1 | 96% | 1.7 nM | 95% | 53 nM | 0.56 nM |  |
| CCOC(=O)/C(C)=C/[C@H](C(C)C)N(C)C(=O)[C@@H](NC(=O)[C@@H](NC)C(C)(C)c1cccc(C)c1)C(C)(C)C | 94% | 525 nM | 58% | 2410 nM | 21.9 nM |  |
| CCOC(=O)/C(C)=C/[C@H](C(C)C)N(C)C(=O)[C@@H](NC(=O)[C@H](NC)C(C)(C)c1cccc(C)c1)C(C)(C)C | 94% | 1700 nM | 26% | 3000 nM | 263 nM |  |
| CN[C@H](C(=O)N[C@H](C(=O)N(C)[C@H](/C=C(\C)C(=O)O)C(C)C)C(C)(C)C)C(C)(C)c1cc(C(F)(F)F)cc(C(F)(F)F)c1 | 93% | 19 nM | 60% | 457 nM | 17 nM |  |
